According to ChEMBL document CHEMBL3286104, “Synthesis and structure-activity relationship studies in serotonin 5-HT4 receptor ligands based on a benzo[de][2,6]naphthridine scaffold” (Eur J Med Chem, 2014):

Assays:
[1] = molecular target: 5-hydroxytryptamine receptor 4 (Cavia porcellus, UniProt O70528); test: Displacement of [3H]GR113808 from Dunkin-Hartley guinea pig brain striatum 5HT4R after 30 mins
Method in brief: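 Striatal crude membranes from decapitated guinea pigs, diluted in 50 mM Hepes pH 7.4, were incubated with [3H]17 (0.2 nM final) at 37 °C for 30 min. Separation by rapid filtration on PEI-treated GF/B filters, then scintillation counting. Nonspecific binding was defined with 30 µM 5-HT. Ki was derived as IC50/(1+L/Kd). Mean ± SEM of 3 independent determinations run in duplicate.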

[2] = molecular target: T1, 5-hydroxytryptamine receptor 4 (Homo sapiens, UniProt Q13639); test: Antagonist activity at Rluc-tagged human 5HT4R expressed in human SH-SY5Y cells assessed as inhibition of serotonin-induced receptor/Gbeta1 coupling by BRET assay; assay type: cell-based
T1 sequence (Q13639 whole entry, the tested form may be a part): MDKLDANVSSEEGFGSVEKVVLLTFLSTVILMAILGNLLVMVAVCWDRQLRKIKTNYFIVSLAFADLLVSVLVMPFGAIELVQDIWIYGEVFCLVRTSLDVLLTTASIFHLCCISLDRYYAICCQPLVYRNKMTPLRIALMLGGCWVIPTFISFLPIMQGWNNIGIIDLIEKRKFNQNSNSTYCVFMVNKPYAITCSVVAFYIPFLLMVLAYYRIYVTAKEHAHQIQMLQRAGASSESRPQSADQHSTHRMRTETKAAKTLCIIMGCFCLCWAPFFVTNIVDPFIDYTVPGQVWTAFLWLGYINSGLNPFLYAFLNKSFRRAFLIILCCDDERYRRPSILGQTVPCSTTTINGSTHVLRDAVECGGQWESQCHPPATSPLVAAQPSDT
Method in brief: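 Cell-free BRET on enriched membranes (5 µg protein in PBS) from […] neuroblastoma cells retrovirally co-expressing Rluc-tagged human 5-HT4R and RGFP-fused Gβ1. Coupling was induced with 100 nM serotonin and inhibited by ligand at 8 log-spaced concentrations. IC50 for 50% inhibition of coupling was computed from the concentration-inhibition curves.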

[3] = molecular target: T1, 5-hydroxytryptamine receptor 4; test: Partial agonist activity at Rluc-tagged human 5HT4R expressed in human SH-SY5Y cells assessed as effect on serotonin-induced receptor/Gbeta1 coupling by BRET assay; assay type: cell-based
Method in brief: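 BRET on membranes (5 µg protein in PBS) from […] cells co-expressing Rluc-human 5-HT4R and RGFP-Gβ1, with ligand at 10 µM. The baseline recorded without ligand was subtracted, and the BRET ratio was expressed relative to that obtained with 10 µM serotonin. Means ± SEM of 3 determinations.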

Sequence of 5-hydroxytryptamine receptor 4 (Cavia porcellus, UniProt O70528) (O70528 whole entry): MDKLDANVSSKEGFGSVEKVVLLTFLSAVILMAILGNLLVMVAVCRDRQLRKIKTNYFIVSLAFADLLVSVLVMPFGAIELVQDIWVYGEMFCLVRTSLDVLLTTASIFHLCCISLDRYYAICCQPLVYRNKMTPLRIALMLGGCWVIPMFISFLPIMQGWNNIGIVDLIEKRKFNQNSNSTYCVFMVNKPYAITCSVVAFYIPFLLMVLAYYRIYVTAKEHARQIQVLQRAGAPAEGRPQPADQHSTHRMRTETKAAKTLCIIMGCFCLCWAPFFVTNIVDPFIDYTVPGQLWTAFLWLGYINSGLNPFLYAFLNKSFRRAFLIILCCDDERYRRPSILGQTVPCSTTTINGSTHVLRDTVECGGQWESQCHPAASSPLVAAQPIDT

SMILES | Ki [1] | IC50 [2] | IC50 [3]
COc1cc(C(=O)NCCCN2CCCCC2)c2ccccc2n1 | > 1000 nM | – | –
COc1cc2c3c(cccc3n1)CN(CCCN1CCCCC1)C2=O | 283 nM | 916 nM | –
O=C1c2cc(Cl)nc3cccc(c23)CN1CCCN1CCCCC1 | 563 nM | – | 195 nM
O=C1c2cc(N3CCCC3)nc3cccc(c23)CN1CCCN1CCCCC1 | > 1000 nM | – | –
O=C1c2cccc3nc(N4CCCC4)cc(c23)C(=O)N1CCCN1CCCCC1 | > 1000 nM | – | –
O=C1c2cccc3nc(N4CCCCC4)cc(c23)C(=O)N1CCCN1CCCCC1 | 344 nM | – | –

The next compounds have a lower Ki [1] than those just listed; values first:

Ki [1] | IC50 [2] | IC50 [3] | SMILES
52 nM | 203 nM | – | COc1cc(C(=O)OCCCN2CCCCC2)c2ccccc2n1
44 nM | 110 nM | – | COc1cc2c3c(cccc3n1)C(=O)N(CCCN1CCCCC1)C2=O
105 nM | 453 nM | – | O=C1c2cccc3nc(Cl)cc(c23)C(=O)N1CCCN1CCCCC1
19 nM | – | 49 nM | COc1cc(N)c(Cl)cc1C(=O)OCCCN1CCCCC1
